IEC-6 cytotox: counter-screen for KLF5 inhibitors: cytotoxicity in IEC-6 cells; IEC-6 cytotoxicity, luminescence viability; inhibition, % at 5 µM; hit rate 0.78% among 290,000
MT stabilize HCS: microtubule stabilizers in HeLa cells. HeLa tubulin immunostaining HCS, 24 h; share of cells brighter than vehicle mean+2SD. % tubulin-high responders, % at 10 µM. hit rate 0.83% among 200,000;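 active = plate Z-score above 3 for both tubulin-high and condensed-nucleus cell shares, with cell loss under 80%, at 10 µM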;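 also: anti alpha tubulin signal scored within the nucleus-defined area of each cell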
APP transl inh: APP translation inhibition; SH-SY5Y APP 5'UTR-luciferase reporter, luminescence; inhibition, % at 2 µM; hit rate 0.82% among 190,000;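 active = inhibition above a set limit, derived from the sample mean plus 3 SD, cut at about 45% in these data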
b-catenin transl: beta-catenin nuclear translocation modulation; nuclear translocation activity, % at 5 µM; HeLa beta-catenin nuclear translocation, immunofluorescence imaging; hit rate 0.3% among 190,000; AID 1665;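 active = nuclear translocation activity above 50% at 5 µM, with a well cell count of 50 or more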;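 also: per-cell ratio of nuclear to cytoplasmic median beta-catenin stain intensity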
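test system = HeLa cells, endogenous beta-catenin | dosing = single 5 µM dose plus 0.02–20 µM confirmation series | times = compound treatment 24 h, 37°C, 5% CO2 | technique = beta-catenin immunofluorescence imaging with DAPI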
Ba/F3 V617F tox: lowers viability of Ba/F3 cells expressing EpoR and JAK2V617F. ATP luminescence. inhibition, % at 5.6 µM. hit rate 1.1% among 220,000. AID 1446;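 active = inhibition above the campaign mean plus 3 SD over all tested compounds, cut at about 24% in these data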;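 also: cytokine-independent growth of Ba/F3 cells driven by EpoR plus mutant JAK2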
BaF3 tox: parental Ba/F3 viability inhibition as JAK2V617F counter-screen. CellTiter-Glo ATP luminescence. inhibition, % at 5.6 µM. hit rate 1.1% among 220,000. AID 1486;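 active = inhibition above a per-campaign cutoff, the mean inhibition of all tested compounds plus 3 SD, cut at about 27% in these data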
IEC-6 cytotox cf: confirmation of cytotoxic compounds in rat IEC-6 intestinal epithelial cells; shares compounds with IEC-6 cytotox; inhibition, % at 5 µM; hit rate 63% among 1,900; IEC-6 rat intestinal epithelial viability, luminescence
Hits are given with their value; i = inactive; nt = not tested or not shown. In the library only some 2.2% were active in any assay of this set; here they are far more common. Rule as the data show it, unless noted: active = inhibition above about 22%; inactive = the rest.

SMILES	IEC-6 cytotox	MT stabilize HCS	APP transl inh	b-catenin transl	Ba/F3 V617F tox	BaF3 tox	IEC-6 cytotox cf
COc1ccc(CNC(=O)c2c(-c3c(F)cccc3Cl)noc2C)cc1	i	nt	nt	nt	nt	nt	nt
COc1ccccc1NC(=S)N(Cc1ccco1)Cc1cc2ccc(C)c(C)c2[nH]c1=O	78	i	nt	nt	71	81	54
Cn1ccnc1CN1CCCCC1C(=O)Nc1ccc(Oc2cccnc2)cc1 (centres undefined)	27	nt	nt	nt	nt	nt	i
Cc1cccc(OCCCN2C(=O)C(=O)c3cc(C)ccc32)c1	44	i	i	i	i	i	i
CC(=O)NC(c1ccc(C(C)C)cc1)c1ccc2cccnc2c1O (centres undefined)	70	nt	nt	nt	nt	nt	83
C/C(=N\NC(=O)c1c(Cl)c(C)nn1C)c1ccc(NC(=O)C2CCC2)cc1	72.6	nt	nt	nt	nt	nt	52.3
CCn1c(=O)cc(OCC(=O)NCc2ccc(C)o2)c2ccccc21	23	i	i	nt	i	i	i
NNC(=O)/C(=C\c1ccco1)NC(=O)c1ccco1	70	nt	nt	nt	nt	nt	i
CO/N=C/c1ccc(OC)c(Oc2nc(OC)cc(OC)n2)c1	28	i	66	i	i	i	i
Cc1c(OCC(=O)N2CCC(C(=O)NCCCC(=O)O)CC2)ccc2c1oc(=O)c1ccccc12	i	nt	nt	nt	nt	nt	nt
COc1cccc(C(NC(C)=O)c2ccc3cccnc3c2O)c1 (centres undefined)	99	nt	nt	nt	nt	nt	75
COc1cccc(C(=O)Oc2ccc(/C=N/Nc3ccc(C(=O)O)cc3)cc2OC)c1	i	nt	nt	nt	nt	nt	nt
CCc1cc2c(=O)[nH]c(-c3ccccn3)nc2s1	27	i	i	nt	i	i	49
CCOC(=O)c1c(S(=O)(=O)NCCCc2ccco2)c(C)n(C)c1C	i	nt	nt	nt	nt	nt	nt
CC(C)[C@@H](CSc1ccccc1)N1CCN(Cc2ccccc2)CCC1=O	i	nt	nt	nt	nt	nt	nt
CCOc1cc(/C=C2\CN(C)C/C(=C\c3ccc(O)c(OCC)c3)C2=O)ccc1O	88.1	nt	nt	nt	nt	nt	37.6
Cc1cccc(/C=N/Nc2cc(N3CCOCC3)nc(N3CCOCC3)n2)c1	24	i	i	i	i	i	94
O=C(Nc1ccc(Oc2ccc(NC(=O)Nc3ccccc3Cl)cc2)cc1)Nc1ccccc1Cl	i	nt	nt	i	i	i	i
c1csc(-c2nc3c4ccccc4c4ccccc4c3[nH]2)c1	24	i	i	nt	i	i	23
CN(CC1CCCN(CCc2cccc(C(F)(F)F)c2)C1)C(=O)c1cc2ccccc2o1 (centres undefined)	i	nt	nt	nt	nt	nt	nt
Cc1ccc(Cn2ncc(Cl)c(Cl)c2=O)cc1	i	i	i	i	i	i	nt
COc1cc(-c2noc(C)c2-c2ccc(N(C)C)nc2)cc(OC)c1OC	92.6	nt	nt	nt	nt	nt	58.7
CCCCS(=O)(=O)/C=C\C=C/S(=O)(=O)CCCC	102	i	98	i	101	105	40
COc1ccc(S(=O)(=O)N(CC(=O)N2CCCCCC2)c2ccccc2OC)cc1	i	nt	nt	nt	nt	nt	nt
O=C1Nc2ccc(Br)cc2/C1=C/c1ccc(C(=O)O)cc1	i	nt	nt	nt	nt	nt	nt
SMILES	IEC-6 cytotox	MT stabilize HCS	APP transl inh	b-catenin transl	Ba/F3 V617F tox	BaF3 tox	IEC-6 cytotox cf
Cc1cccc2c(C(=O)N3CCCCC3)cc(-c3ccccc3)nc12	i	nt	nt	nt	nt	nt	nt
COc1cc2c(cc1OC)C(C)N(C(=O)c1cc(C)on1)CC2 (centres undefined)	85	nt	nt	nt	nt	nt	55
O=C(CCl)N1CCCC1c1ccc2c(c1)OCCO2 (centres undefined)	78	nt	nt	nt	nt	nt	24
O=C(C(Cl)Cl)N1c2ccccc2OCC1c1ccccc1 (centres undefined)	37	i	i	i	i	i	i
CCCCC(=O)NC(c1ccc(C(C)C)cc1)c1ccc2cccnc2c1O (centres undefined)	i	nt	nt	nt	nt	nt	nt
O=C(c1cc(-c2ccccc2Cl)nc2ccc(Br)cc12)N1CCN(c2ccccn2)CC1	45.7	nt	nt	nt	nt	nt	i
Cn1c(=O)c(C(=O)NCCc2ccc(Cl)cc2)c(O)c2ccccc21	i	nt	nt	nt	nt	nt	nt
Clc1ccc(CN2CCCCCCC2)cc1Cl	i	i	i	i	i	i	nt
CSc1nccc(-c2nn(-c3ccc(C)cc3)ccc2=O)n1	51.2	57.2	i	nt	75.1	75.6	38.5
O=C(CSc1nc2ccccc2n1Cc1ccccc1)N/N=C/c1ccccc1C(=O)O	i	nt	nt	i	i	i	nt
O=C(Nc1ccccc1Cl)c1ccc([N+](=O)[O-])o1	47	nt	nt	nt	nt	nt	i
O=C(CCCN1C(=O)c2ccccc2C1=O)NCCc1ccc(OC(F)F)cc1	i	nt	nt	nt	nt	nt	nt
O=C(Nc1ccc(S(=O)(=O)N2CCOCC2)cc1)c1ccc([N+](=O)[O-])o1	66.9	nt	nt	i	68.2	66.4	i

Screening results deposited in PubChem by several laboratories.
